Assay outcomes as filed in PubChem BioAssay.
STAT3 act: IL-6 driven STAT3 reporter potentiators, primary screen, U3A cells, luciferase, luminescence, MLSCN library. IL-6 STAT3-luciferase reporter; 100% = signal with IL-6 EC80 alone. activation (% of control), % at 5.6 µM. 0.91% of 190,000 active. AID 871, 2007;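 active means activation above the screen-wide mean of compound activation plus 3 SD, cut at about 130% in these data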;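 further: 0% = background luminescence of wells with medium and substrate only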
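Test system: STAT3-luciferase reporter U3A cells; Detection: reporter luminescence signal; Times: 1 h compound pre-exposure, 6 h IL-6 stimulation, 37 °C; Benchmarks: IL-6-only high control; Also added: IL-6 stimulus at 33 ng/mL final.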
STAT1 activator: STAT1 signaling activators, primary screen, cell-based, HTS, luciferase reporter; AID 932, 2007; 2.6% of 200,000 active; NIH 3T3 STAT1-luciferase reporter, IFN-gamma, luminescence; 100% = IFN-gamma alone, no compound; activation (% of control), % at 5.5 µM;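 active means activation above the screen-wide mean activation plus 3 SD, cut at about 130% in these data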;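 further: raw ratio to IFN-gamma control signal so 100% means no change and 0% no light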
APP 5'UTR act: activators of APP 5'UTR luciferase reporter, primary screen, SH-SY5Y cells; SH-SY5Y APP 5'UTR luciferase reporter, luminescence; zero percent = DMSO vehicle wells; activation, % at 2 µM; 1% of 190,000 active; AID 1276, 2008;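 active means activation above a set limit, based on mean plus 3 SD of controls, cut at about 140% in these data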
STAT1 inh: STAT1 signaling inhibitors, primary screen, cell-based, HTS, luciferase reporter; NIH 3T3 STAT1-luciferase reporter, IFN-gamma, luminescence; inhibition, % at 5.5 µM; 0.35% of 200,000 active;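 active means inhibition above a set limit, the mean inhibition across all tested compounds plus 3 SD, cut at about 34% in these data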;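 further: 0% = IFN-gamma with DMSO and 100% = IFN-gamma with 300 µM nifuroxazide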
NF-kB neuron act: activators of NF-kB expression in neurons, primary screen, cell-based, HTS. human neuronal cells, NF-kB reporter expression; active compounds read high. fold change at 12.5 µM. 1.6% of 190,000 active; in the data active means fold change above about 3.3
STAT3 blocker: IL-6 driven STAT3 reporter inhibitors, primary screen, U3A cells, luciferase, luminescence, MLSCN library. IL-6 STAT3-luciferase reporter; host cell line lacks STAT1. inhibition, % at 5.5 µM. 0.89% of 190,000 active. AID 862, 2007;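 active means inhibition above the mean inhibition across all screened compounds plus 3 SD, cut at about 44% in these data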;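 further: 0% = DMSO only wells and 100% = 100 µM nifuroxazide control wells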
An asterisk follows results filed as active; nt = not tested or not shown. This is a sample that favours compounds with a hit; in the whole collection about 5.1% have one here.

SMILES	STAT3 act	STAT1 activator	APP 5'UTR act	STAT1 inh	NF-kB neuron act	STAT3 blocker
CCOC(=O)C1=NOC(CN(c2ccccc2)S(=O)(=O)c2ccc(Cl)cc2)C1 (configuration not stated)	106	97	2	2	1.1	-4
CCc1cc2c(=O)n(-c3ccc(Br)cc3)cnc2s1	95	137*	13	-44	2.4	7
CCOC(=O)c1ccc(CC2S/C(=C(\C#N)C(C)=O)NC2=O)cc1 (configuration not stated)	109	103	-12	-2	3.5*	-11
Cc1ccc(OCCCSc2ncccn2)cc1C	113	135*	66	-37	1.9	-14
COC(=O)CNC(=O)/C=C/c1ccc(OC)cc1	101	104	-5	-4	1.2	3
C[C@H](NC(N)=O)C(=O)Nc1ccc(OCc2ccccc2)cc1	108	132*	52	-35	2.2	-7
O=C(COc1cccc2c1CCN(Cc1ccc(Cl)cc1)C2=O)N1CCOCC1	93	94	-7	7	0.9	11
COc1ccc(/C=C/c2nc(-c3ccccc3O)n[nH]2)cc1	99	89	170*	13	7.6*	-1
CCc1ccc2oc(-c3cc(N)ccc3O)nc2c1	88	80	187*	23	4*	24
Cc1cccc(C2NC(=O)c3c(sc(C)c3C)N2)c1O (configuration not stated)	117	109	4	-10	1	-14
Brc1cccc(-c2nnc(-c3ccccc3)o2)c1	110	132*	56	-34	1	-11
COc1ccc(N2C(=O)c3ccccc3NC23CCCCC3)cc1	97	135*	135	-38	3.1	8
O=c1c2cc(NC(=S)N3CCCCCC3)ccc2nc2n1CCCCC2	92	90	-12	9	0.85	12
Nc1c(-c2ccccc2)cnn1-c1ccc(C(=O)O)cc1	102	133*	138*	-36	5.7*	-2
CC(C)Sc1nc2ccccc2n1CC(=O)O	105	111	-10	-14	0.94	-1
Cc1nn(C)c(C)c1CNC(=O)Nc1cccc(Cl)c1	107	124	32	-28	4.6*	-6
CC(=O)c1cc2c(C)c(C(=O)c3ccccc3)oc2cc1O	71	120	156*	-23	4*	34
COCCn1c(C)cc(C(=O)COC(=O)c2ccc(Br)o2)c1C	105	106	268*	-7	1.1	-2
Cn1ccnc1SCC(=O)c1ccc2ccccc2c1	101	146*	164*	-49	3	-1
Clc1cc(Cl)c2nc(N3CCCCC3)sc2c1	115	124	63	-26	3.3*	-13
CC(C)c1cc(C(=O)NCCc2ccccc2)no1	105	133*	75	-37	2.2	7
COc1ccccc1N1C(=O)S/C(=C\c2cc(C)n(C)c2C)C1=O	95	137*	44	-42	1.7	12
Cc1ccc2nc(N3C(=O)C(O)=C(C(=O)c4ccco4)C3c3cccs3)sc2c1 (configuration not stated)	118	123	170*	-26	2.3	-21
CCc1ccc(OCCNC(=O)c2ccccc2SCc2ccccc2)cc1	134*	95	0	6	0.66	-27
O=C(c1ccco1)N1CCN(C(=O)c2ccccc2NS(=O)(=O)c2ccc(F)cc2)CC1	108	93	20	6	1	-4
SMILES	STAT3 act	STAT1 activator	APP 5'UTR act	STAT1 inh	NF-kB neuron act	STAT3 blocker
CC1CC(C)CN(c2ncnc3c2cnn3-c2ccc(Cl)cc2)C1 (configuration not stated)	101	118	233*	-18	0.87	-1
Cc1cccc(OCCC(=O)Nc2ccc(F)c(Cl)c2)c1	92	104	5	-5	1.4	7
Cc1ccc(-c2nnc(Nc3ccccc3)o2)cc1	20	34	99	72*	3.3	101*
Cc1cc(C(=O)CSc2nc3ccc(Cl)cc3[nH]2)c(C)n1C	83	90	11	10	0.73	27
CC(=O)c1cccc(NC(=O)c2cc(C(C)C)on2)c1	86	122	119	-25	3.9*	22
CC(C)c1ccc(/C=N/NC(=O)CC(=O)NCc2ccccc2)cc1	112	104	-2	-5	1.1	0
